According to ChEMBL document CHEMBL1154725, “Synthesis and antitumor evaluation of novel diarylsulfonylurea derivatives: molecular modeling applications” (2010):

Legend:
Format in all cases: functional
Leukemia cell = experiment: Growth inhibition of human Leukemia cells after 48 hrs
Method in brief: (§1)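 NCI in vitro human tumour cell line screen (about 60 lines, nine subpanels). Compounds dissolved in DMSO, diluted in phosphate-buffered saline (final DMSO under 1%), tested at five concentrations from 0.01 to 100, in duplicate wells. Cells at 6 × 10⁴ cells/mL, 37 °C, 5% CO₂, 48 h. GI50 (50% decrease in net growth) taken from log concentration versus % growth inhibition curves; subpanel values are subpanel mean-graph midpoints.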

UACC-257 = experiment: Growth inhibition of human UACC257 cells after 48 hrs; conditions: UACC-257, 48 h; method in brief: as §1
OVCAR-3 = experiment: Growth inhibition of human OVCAR-3 cells after 48 hrs; conditions: OVCAR-3, 48 h; method in brief: as §1
EKVX = experiment: Growth inhibition of human EKVX cells after 48 hrs; method in brief: as §1
Melanoma cell = experiment: Growth inhibition of human Melanoma cells after 48 hrs; method in brief: as §1
[1] = Growth inhibition of human Prostate cancer cells after 48 hrs; conditions: Cancer cell lines; method in brief: as §1
[2] = Growth inhibition of human Breast cancer cells after 48 hrs; conditions: Cancer cell lines; method in brief: as §1
[3] = Growth inhibition of human Ovarian cancer cells after 48 hrs; conditions: Cancer cell lines; method in brief: as §1
[4] = Growth inhibition of human Colon cancer cells after 48 hrs; conditions: Cancer cell lines; method in brief: as §1
MCF7 = experiment: Growth inhibition of human MCF7 cells after 48 hrs; conditions: MCF7, 48 h; method in brief: as §1
HCC 2998 = experiment: Growth inhibition of human HCC2998 cells after 48 hrs; conditions: HCC 2998, 48 h; method in brief: as §1
NSCLC = experiment: Growth inhibition of human NSCLC cell after 48 hrs; method in brief: as §1
[5] = Growth inhibition of human CNS cancer cells after 48 hrs; conditions: Cancer cell lines; method in brief: as §1
[6] = Growth inhibition of human Renal cancer cells after 48 hrs; conditions: Cancer cell lines; method in brief: as §1

| SMILES | GI50 (Leukemia cell) | GI50 (UACC-257) | GI50 (OVCAR-3) | GI50 (EKVX) | GI50 (Melanoma cell) | GI50 [1] | GI50 [2] | GI50 [3] | GI50 [4] | GI50 (MCF7) | GI50 (HCC 2998) | GI50 (NSCLC) | GI50 [5] | GI50 [6] |
| --- | --- | --- | --- | --- | --- | --- | --- | --- | --- | --- | --- | --- | --- | --- |
| O=C(Nc1sc2c(c1C(=O)NNc1ccc(Cl)cc1)CCCCC2)NS(=O)(=O)c1ccccc1 | 30.6 µM | > 100 µM | > 100 µM | > 100 µM | 4.2 µM | 14.5 µM | 5.9 µM | 7.5 µM | 1.2 µM | 8.3 µM | 2.9 µM | 8.6 µM | 12 µM | > 100 µM |
| O=c1[nH]c2sc3c(c2c(=O)n1S(=O)(=O)c1ccccc1)CCCCC3 | 42.2 µM | > 100 µM | > 100 µM | 3.8 µM | 26.2 µM | 34.2 µM | 22.5 µM | 34.2 µM | 20.5 µM | > 100 µM | 19.5 µM | 9.3 µM | 81.3 µM | 50.2 µM |
| CN1CCN(C(=O)c2c(NC(=O)NS(=O)(=O)c3ccccc3)sc3c2CCCCC3)CC1 | > 100 µM | > 100 µM | > 100 µM | > 100 µM | 61.2 µM | 80.2 µM | 49.2 µM | 31.3 µM | 9.2 µM | > 100 µM | 15.3 µM | 22.3 µM | 56.2 µM | 42.3 µM |
| NNC(=O)c1c(NC(=O)NS(=O)(=O)c2ccccc2)sc2c1CCCCC2 | 30.3 µM | 2.8 µM | > 100 µM | > 100 µM | 4.5 µM | 15.8 µM | 4.5 µM | 1.5 µM | 3.5 µM | 4.2 µM | 0.9 µM | 10.5 µM | > 100 µM | > 100 µM |
| O=C(Nc1sc2c(c1C(=O)NNc1ccc(Br)cc1)CCCCC2)NS(=O)(=O)c1ccccc1 | > 100 µM | > 100 µM | 14.8 µM | > 100 µM | 31.3 µM | > 100 µM | 5.3 µM | 10.2 µM | 1.6 µM | > 100 µM | 1.6 µM | 11.5 µM | 25.5 µM | 11.5 µM |
| O=C(Nc1sc2c(c1C(=O)NNc1ccccc1)CCCCC2)NS(=O)(=O)c1ccccc1 | 18.6 µM | > 100 µM | 15.2 µM | > 100 µM | 32.3 µM | > 100 µM | 18.5 µM | 15.2 µM | 7 µM | > 100 µM | 6.3 µM | 16 µM | 30.9 µM | 26.3 µM |
| CCCCNC(=O)c1c(NC(=O)NS(=O)(=O)c2ccccc2)sc2c1CCCCC2 | > 100 µM | – | – | – | 76.7 µM | 92.6 µM | 85.2 µM | > 100 µM | 65.2 µM | – | – | 30.3 µM | 85.3 µM | 72.3 µM |
| O=C(Nc1sc2c(c1C(=O)N1CCN(c3ccccc3)CC1)CCCCC2)NS(=O)(=O)c1ccccc1 | > 100 µM | > 100 µM | 11.9 µM | > 100 µM | 52.3 µM | 60.3 µM | 58.2 µM | 36.2 µM | 11.5 µM | > 100 µM | 16.9 µM | 36.2 µM | 55.8 µM | 65.2 µM |
| CCCNC(=O)c1c(NC(=O)NS(=O)(=O)c2ccccc2)sc2c1CCCCC2 | 42.2 µM | > 100 µM | > 100 µM | 6.2 µM | 65.3 µM | 90.2 µM | 70.3 µM | 76.5 µM | 85.3 µM | > 100 µM | > 100 µM | 54.2 µM | 72.5 µM | 80.3 µM |
